Measured values reported in ChEMBL document CHEMBL1240400, “Comparative in vitro activities of nemonoxacin (TG-873870), a novel nonfluorinated quinolone, and other quinolones against clinical isolates” (2010).
Converted amounts (≈) assume the structure as drawn.

What was measured:
Assay type in all cases: functional
Proteus mirabilis = assay: Antibacterial activity against Proteus mirabilis by broth dilution method
Acinetobacter baumannii = assay: Antibacterial activity against Acinetobacter baumannii by broth dilution method
Procedure, shortened: (§1)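 Broth microdilution per CLSI in panels spanning a dilution range of each agent. Cation-adjusted Mueller-Hinton broth, final inoculum 5 × 10^5 CFU/ml from a 0.5 McFarland suspension. Incubated overnight at 35°C in ambient air, with quality control strains in each run. MIC reported; values at or below the lowest concentration tested are given as that concentration.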

Haemophilus influenzae = assay: Antibacterial activity against Haemophilus influenzae by broth dilution method
Procedure, shortened: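 Broth microdilution per CLSI using Haemophilus Test Medium broth, seeded from a 0.5 McFarland suspension. Incubated overnight at 35°C in ambient air, with quality control strains in each run. MIC read against a tested dilution range; values at the low limit are given as the lowest concentration.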

Pseudomonas aeruginosa = assay: Antibacterial activity against Pseudomonas aeruginosa by broth dilution method
Citrobacter freundii = assay: Antibacterial activity against Citrobacter freundii by broth dilution method; procedure, shortened: as §1
Escherichia coli [1] = assay: Antibacterial activity against ciprofloxacin susceptible Escherichia coli by broth dilution method; procedure, shortened: as §1
Enterobacter cloacae = assay: Antibacterial activity against Enterobacter cloacae by broth dilution method
Klebsiella pneumoniae = assay: Antibacterial activity against Klebsiella pneumoniae by broth dilution method; procedure, shortened: as §1
Staphylococcus aureus [2] = assay: Antibacterial activity against methicillin susceptible Staphylococcus aureus by broth dilution method
Staphylococcus aureus [3] = assay: Antibacterial activity against ciprofloxacin susceptible and methicillin resistant Staphylococcus aureus by broth dilution method
Procedure, shortened: (§2)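 Clinical isolates tested by CLSI broth microdilution in panels holding serial twofold drug dilutions in cation-adjusted Mueller-Hinton broth. Final inoculum 5 × 10^5 CFU/ml was made from a 0.5 McFarland suspension. Plates were incubated overnight at 35°C in ambient air, and the MIC was read as the lowest concentration inhibiting growth. Quality control strains were included in each run.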

Streptococcus agalactiae = assay: Antibacterial activity against Streptococcus agalactiae by broth dilution method
Procedure, shortened: (§3)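 Streptococci were tested by CLSI broth microdilution in Mueller-Hinton broth with 3% lysed horse blood, seeded from a 0.5 McFarland suspension. Incubated overnight at 35°C in ambient air, with quality control strains in each run. MIC taken over a per-agent dilution range.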

Staphylococcus = assay: Antibacterial activity against methicillin resistant coagulase negative Staphylococcus by broth dilution method
Streptococcus viridans = assay: Antibacterial activity against Streptococcus viridans by broth dilution method; procedure, shortened: as §3
Streptococcus pneumoniae [4] = assay: Antibacterial activity against Levofloxacin susceptible Streptococcus pneumoniae by broth dilution method
Procedure, shortened: (§4)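 Streptococcus pneumoniae clinical isolates tested by CLSI broth microdilution. A 0.5 McFarland suspension was diluted into Mueller-Hinton broth with 3% lysed horse blood, then tested against serial drug dilutions. Plates were incubated overnight at 35°C in ambient air, and the MIC was read as the lowest inhibitory concentration. Quality control strains were included in each run.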

Streptococcus pyogenes = assay: Antibacterial activity against Streptococcus pyogenes by broth dilution method; procedure, shortened: as §3
Escherichia coli [5] = assay: Antibacterial activity against ciprofloxacin resistant Escherichia coli by broth dilution method; procedure, shortened: as §2
Staphylococcus aureus [6] = assay: Antibacterial activity against ciprofloxacin and methicillin resistant Staphylococcus aureus by broth dilution method; procedure, shortened: as §2
[7] = tested on: Staphylococcus epidermidis; assay: Antibacterial activity against methicillin resistant coagulase negative Staphylococcus epidermidis by broth dilution method
Streptococcus pneumoniae [8] = assay: Antibacterial activity against Levofloxacin resistant Streptococcus pneumoniae by broth dilution method; procedure, shortened: as §4
Neisseria gonorrhoeae [9] = assay: Antibacterial activity against ciprofloxacin resistant Neisseria gonorrhoeae isolates by broth dilution method
Procedure, shortened: (§5)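 Neisseria gonorrhoeae clinical isolates tested by CLSI broth microdilution in Mueller-Hinton broth with 3% lysed horse blood, inoculated from a 0.5 McFarland suspension. Plates were incubated overnight at 35°C in 5% CO2, and the MIC was read as the lowest inhibitory concentration. Quality control strains were included in each run.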

Neisseria gonorrhoeae [10] = assay: Antibacterial activity against moxifloxacin resistant Neisseria gonorrhoeae isolates by broth dilution method; procedure, shortened: as §5
Neisseria gonorrhoeae [11] = assay: Antibacterial activity against levofloxacin resistant Neisseria gonorrhoeae isolates by broth dilution method; procedure, shortened: as §5

SMILES | MIC50 (Proteus mirabilis) | MIC90 (Proteus mirabilis) | MIC50 (Acinetobacter baumannii) | MIC90 (Acinetobacter baumannii) | MIC50 (Haemophilus influenzae) | MIC90 (Haemophilus influenzae) | MIC50 (Pseudomonas aeruginosa) | MIC90 (Pseudomonas aeruginosa) | MIC50 (Citrobacter freundii) | MIC90 (Citrobacter freundii) | MIC50 (Escherichia coli [1]) | MIC90 (Escherichia coli [1]) | MIC50 (Enterobacter cloacae) | MIC90 (Enterobacter cloacae) | MIC50 (Klebsiella pneumoniae) | MIC90 (Klebsiella pneumoniae) | MIC50 (Staphylococcus) | MIC90 (Staphylococcus) | MIC50 (Streptococcus viridans) | MIC90 (Streptococcus viridans) | further results
CO/N=C(\C(=O)N[C@@H]1C(=O)N2C(C(=O)[O-])=C(C[N+]3(C)CCCC3)CS[C@H]12)c1csc(N)n1 | ≤ 0.06 µg/mL | 8 µg/mL (≈ 16.6 µM) | > 8 µg/mL | > 8 µg/mL | 0.25 µg/mL (≈ 0.52 µM) | 0.5 µg/mL (≈ 1.04 µM) | > 8 µg/mL | > 8 µg/mL | ≤ 0.06 µg/mL | > 8 µg/mL |  |  |  |  |  |  |  |  |  |  | 
CC(C)(O/N=C(\C(=O)N[C@@H]1C(=O)N2C(C(=O)[O-])=C(C[n+]3ccccc3)CS[C@H]12)c1csc(N)n1)C(=O)O [CEFTAZIDIME] | ≤ 1 µg/mL | ≤ 1 µg/mL | 64 µg/mL (≈ 117 µM) | > 128 µg/mL | ≤ 1 µg/mL | ≤ 1 µg/mL | 32 µg/mL (≈ 58.5 µM) | > 128 µg/mL | ≤ 1 µg/mL | 64 µg/mL (≈ 117 µM) | 1 µg/mL (≈ 1.83 µM) | 16 µg/mL (≈ 29.3 µM) | 128 µg/mL (≈ 234 µM) | > 128 µg/mL | 16 µg/mL (≈ 29.3 µM) | > 128 µg/mL |  |  |  |  | MIC (Escherichia coli [1]): 1 µg/mL (≈ 1.83 µM); MIC (Haemophilus influenzae): ≤ 1 µg/mL
CO/N=C(\C(=O)N[C@@H]1C(=O)N2C(C(=O)O)=C(CSc3nc(=O)c(O)nn3C)CS[C@H]12)c1csc(N)n1 [CEFTRIAXONE] | ≤ 0.03 µg/mL | > 8 µg/mL | > 8 µg/mL | > 8 µg/mL | ≤ 0.03 µg/mL | ≤ 0.03 µg/mL | > 8 µg/mL | > 8 µg/mL | 0.25 µg/mL (≈ 0.451 µM) | > 8 µg/mL | 0.06 µg/mL (≈ 0.108 µM) | > 8 µg/mL | > 8 µg/mL | > 8 µg/mL | > 8 µg/mL | > 8 µg/mL | > 8 µg/mL | > 8 µg/mL | 0.25 µg/mL (≈ 0.451 µM) | 0.5 µg/mL (≈ 0.902 µM) | MIC50 (Staphylococcus aureus [2]): 4 µg/mL (≈ 7.21 µM); MIC90 (Staphylococcus aureus [2]): 4 µg/mL (≈ 7.21 µM); MIC50 (Staphylococcus aureus [3]): > 8 µg/mL; MIC90 (Staphylococcus aureus [3]): > 8 µg/mL; MIC50 (Streptococcus agalactiae): ≤ 0.06 µg/mL; MIC90 (Streptococcus agalactiae): 0.12 µg/mL (≈ 0.216 µM); MIC50 (Streptococcus pneumoniae [4]): 1 µg/mL (≈ 1.8 µM); MIC90 (Streptococcus pneumoniae [4]): 2 µg/mL (≈ 3.61 µM); MIC (Streptococcus pyogenes): ≤ 0.06 µg/mL; MIC50 (Streptococcus pyogenes): ≤ 0.06 µg/mL; MIC90 (Streptococcus pyogenes): ≤ 0.06 µg/mL; MIC50 (Escherichia coli [5]): > 8 µg/mL; MIC90 (Escherichia coli [5]): 64 µg/mL (≈ 115 µM); MIC50 (Staphylococcus aureus [6]): > 8 µg/mL; MIC90 (Staphylococcus aureus [6]): > 8 µg/mL; MIC (Pseudomonas aeruginosa): > 8 µg/mL; MIC50 [7]: > 8 µg/mL; MIC90 [7]: > 8 µg/mL; MIC50 (Streptococcus pneumoniae [8]): 1 µg/mL (≈ 1.8 µM); MIC90 (Streptococcus pneumoniae [8]): 2 µg/mL (≈ 3.61 µM)
O=C(O)c1cn(C2CC2)c2cc(N3CCNCC3)c(F)cc2c1=O [CIPROFLOXACIN] | 2 µg/mL (≈ 6.04 µM) | > 16 µg/mL | 4 µg/mL (≈ 12.1 µM) | > 16 µg/mL | 0.25 µg/mL (≈ 0.754 µM) | 16 µg/mL (≈ 48.3 µM) | 4 µg/mL (≈ 12.1 µM) | > 16 µg/mL | ≤ 0.06 µg/mL | 2 µg/mL (≈ 6.04 µM) | 0.25 µg/mL (≈ 0.754 µM) | 1 µg/mL (≈ 3.02 µM) |  |  | 4 µg/mL (≈ 12.1 µM) | > 16 µg/mL | 0.5 µg/mL (≈ 1.51 µM) | > 16 µg/mL | 1 µg/mL (≈ 3.02 µM) | 4 µg/mL (≈ 12.1 µM) | MIC (Neisseria gonorrhoeae [9]): 2 µg/mL (≈ 6.04 µM); MIC50 (Streptococcus pyogenes): 1 µg/mL (≈ 3.02 µM); MIC90 (Streptococcus pyogenes): 4 µg/mL (≈ 12.1 µM); MIC (Neisseria gonorrhoeae [10]): 0.5 µg/mL (≈ 1.51 µM); MIC50 (Escherichia coli [5]): > 16 µg/mL; MIC90 (Escherichia coli [5]): > 16 µg/mL; MIC (Neisseria gonorrhoeae [11]): 1 µg/mL (≈ 3.02 µM); MIC50 [7]: 0.5 µg/mL (≈ 1.51 µM); MIC90 [7]: > 16 µg/mL; MIC50 (Streptococcus pneumoniae [8]): > 16 µg/mL; MIC90 (Streptococcus pneumoniae [8]): > 16 µg/mL
C[C@@H](O)[C@H]1C(=O)N2C(C(=O)O)=C(SCCNC=N)C[C@H]12 [IMIPENEM ANHYDROUS] | 2 µg/mL (≈ 6.68 µM) | 8 µg/mL (≈ 26.7 µM) | 2 µg/mL (≈ 6.68 µM) | > 32 µg/mL | 1 µg/mL (≈ 3.34 µM) | 4 µg/mL (≈ 13.4 µM) |  |  | 1 µg/mL (≈ 3.34 µM) | 2 µg/mL (≈ 6.68 µM) |  |  | 1 µg/mL (≈ 3.34 µM) | 4 µg/mL (≈ 13.4 µM) | 0.5 µg/mL (≈ 1.67 µM) | 4 µg/mL (≈ 13.4 µM) |  |  |  |  | 
